≈ marks a conversion by molar mass, not a printed value. Each block holds one molecule with its values, some of them ahead of it. Calls of active or inactive are those of the source. No cut-off for these calls is given here.
Experiments:
Assay type in all cases: functional
Lichtheimia corymbifera [1] = experiment: Antifungal activity against Absidia corymbifera 272 after 48 hrs by microdilution method
Method in brief: (§1)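 Filamentous strains held on Sabouraud dextrose agar. NCCLS M27-A broth microdilution in RPMI 1640 with L-glutamine and 0.165 M MOPS, pH 7.0. DMSO diluent ≤2% final; twofold dilutions 500–0.48. Inoculum 5 × 10³ ± 0.2 cfu mL⁻¹ final.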

Nakaseomyces glabratus [2] = experiment: Antifungal activity against Candida glabrata 20/I after 24 hrs by microdilution method
Method in brief: (§2)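 Yeasts held on Sabouraud dextrose agar. MIC by NCCLS M27-A broth microdilution in RPMI 1640 with L-glutamine, buffered with 0.165 M MOPS to pH 7.0. Compounds in DMSO (≤2% final), twofold dilutions 500–0.48. Final inoculum 5 × 10³ ± 0.2 cfu mL⁻¹. Incubated at 35 °C; absorbance at 540 nm read at 24 and 48 h. MIC is 80% growth inhibition versus control; run twice in duplicate.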

Candida albicans [3] = experiment: Antifungal activity against Candida albicans ATCC 44859 after 48 hrs by microdilution method; method in brief: as §2
Candida tropicalis [4] = experiment: Antifungal activity against Candida tropicalis 156 after 24 hrs by microdilution method; method in brief: as §2
Candida parapsilosis [5] = experiment: Antifungal activity against Candida parapsilosis ATCC 22019 after 24 hrs by microdilution method; method in brief: as §2
Trichosporon beigelii [6] = experiment: Antifungal activity against Trichosporon beigelii 1188 after 24 hrs by microdilution method; method in brief: as §2
Nakaseomyces glabratus [7] = experiment: Antifungal activity against Candida glabrata 20/I after 48 hrs by microdilution method; method in brief: as §2
Clavispora lusitaniae [8] = experiment: Antifungal activity against Candida lusitaniae 2446/I after 24 hrs by microdilution method; method in brief: as §2
Pichia kudriavzevii [9] = experiment: Antifungal activity against Candida krusei E28 after 48 hrs by microdilution method; method in brief: as §2
Candida albicans [10] = experiment: Antifungal activity against Candida albicans ATCC 90028 after 24 hrs by microdilution method; method in brief: as §2
[11] = test system: Trichophyton mentagrophytes; experiment: Antifungal activity against Trichophyton mentagrophytes 445 after 72 hrs by microdilution method
Method in brief: (§3)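 Dermatophyte held on Sabouraud dextrose agar. M27-A microdilution in MOPS-buffered (0.165 M, pH 7.0) RPMI 1640 with L-glutamine. DMSO ≤2% final; twofold dilutions 500–0.48. Inoculum 5 × 10³ ± 0.2 cfu mL⁻¹ final. Incubated at 35 °C; MIC read visually at 72 and 120 h as 80% inhibition of control growth; determined twice in duplicate.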

Aspergillus fumigatus [12] = experiment: Antifungal activity against Aspergillus fumigatus 231 after 24 hrs by microdilution method; method in brief: as §1
Trichosporon beigelii [13] = experiment: Antifungal activity against Trichosporon beigelii 1188 after 48 hrs by microdilution method; method in brief: as §2
Pichia kudriavzevii [14] = experiment: Antifungal activity against Candida krusei ATCC 6258 after 24 hrs by microdilution method; method in brief: as §2
Clavispora lusitaniae [15] = experiment: Antifungal activity against Candida lusitaniae 2446/I after 48 hrs by microdilution method; method in brief: as §2
Candida parapsilosis [16] = experiment: Antifungal activity against Candida parapsilosis ATCC 22019 after 48 hrs by microdilution method; method in brief: as §2
Aspergillus fumigatus [17] = experiment: Antifungal activity against Aspergillus fumigatus 231 after 48 hrs by microdilution method; method in brief: as §1
Candida tropicalis [18] = experiment: Antifungal activity against Candida tropicalis 156 after 48 hrs by microdilution method; method in brief: as §2
Pichia kudriavzevii [19] = experiment: Antifungal activity against Candida krusei E28 after 24 hrs by microdilution method; method in brief: as §2
[20] = test system: Trichophyton mentagrophytes; experiment: Antifungal activity against Trichophyton mentagrophytes 445 after 120 hrs by microdilution method; method in brief: as §3
Candida albicans [21] = experiment: Antifungal activity against Candida albicans ATCC 90028 after 48 hrs by microdilution method; method in brief: as §2
Candida albicans [22] = experiment: Antifungal activity against Candida albicans ATCC 44859 after 24 hrs by microdilution method; method in brief: as §2
Lichtheimia corymbifera [23] = experiment: Antifungal activity against Absidia corymbifera 272 after 24 hrs by microdilution method; method in brief: as §1
Pichia kudriavzevii [24] = experiment: Antifungal activity against Candida krusei ATCC 6258 after 48 hrs by microdilution method; method in brief: as §2

MIC80 (Lichtheimia corymbifera [1]; Lichtheimia corymbifera, 272, 48 h): 250 µM (≈ 84.3 µg/mL)
MIC80 (Nakaseomyces glabratus [2]): 250 µM (≈ 84.3 µg/mL)
MIC80 (Candida albicans [3]; ATCC 44859, 48 h): 500 µM (≈ 169 µg/mL)
MIC80 (Candida tropicalis [4]; Candida tropicalis, 156, 24 h): > 500 µM
MIC80 (Candida parapsilosis [5]; Lodderomyces parapsilosis, ATCC 22019, 24 h): 250 µM (≈ 84.3 µg/mL)
MIC80 (Trichosporon beigelii [6]; Trichosporon beigelii, 1188, 24 h): > 500 µM
MIC80 (Nakaseomyces glabratus [7]): > 500 µM
MIC80 (Clavispora lusitaniae [8]): > 500 µM
MIC80 (Pichia kudriavzevii [9]; E28, 48 h): > 500 µM
MIC80 (Candida albicans [10]; ATCC 90028, 24 h): > 500 µM
MIC80 ([11]; Trichophyton mentagrophytes, 445, 72 h): 15.6 µM (≈ 5.27 µg/mL)
MIC80 (Aspergillus fumigatus [12]; Aspergillus fumigatus, 231, 24 h): > 500 µM
MIC80 (Trichosporon beigelii [13]; Trichosporon beigelii, 1188, 48 h): > 500 µM
MIC80 (Pichia kudriavzevii [14]; ATCC 6258, 24 h): 500 µM (≈ 169 µg/mL)
MIC80 (Clavispora lusitaniae [15]): > 500 µM
MIC80 (Candida parapsilosis [16]; Lodderomyces parapsilosis, ATCC 22019, 48 h): > 500 µM
MIC80 (Aspergillus fumigatus [17]; Aspergillus fumigatus, 231, 48 h): > 500 µM
MIC80 (Candida tropicalis [18]; Candida tropicalis, 156, 48 h): > 500 µM
MIC80 (Pichia kudriavzevii [19]; E28, 24 h): 500 µM (≈ 169 µg/mL)
MIC80 ([20]; Trichophyton mentagrophytes, 445, 120 h): 15.6 µM (≈ 5.27 µg/mL)
MIC80 (Candida albicans [21]; ATCC 90028, 48 h): > 500 µM
MIC80 (Candida albicans [22]; ATCC 44859, 24 h): 15.6 µM (≈ 5.27 µg/mL)
MIC80 (Lichtheimia corymbifera [23]; Lichtheimia corymbifera, 272, 24 h): 250 µM (≈ 84.3 µg/mL)
MIC80 (Pichia kudriavzevii [24]; ATCC 6258, 48 h): > 500 µM
Compound: CC(=O)OCC/C=C1/C=C(c2ccc(Br)cc2)C(=O)O1

Compound: O=C1CCC=C1c1ccc(Cl)c(Cl)c1
Activity (Lichtheimia corymbifera [1]): inactive
Activity (Candida albicans [3]): inactive
Activity (Candida tropicalis [4]): inactive
Activity (Candida parapsilosis [5]): inactive
Activity (Trichosporon beigelii [6]): inactive
Activity (Clavispora lusitaniae [8]): inactive
Activity (Pichia kudriavzevii [9]): inactive
Activity (Candida albicans [10]): inactive
Activity [11]: inactive
Activity (Aspergillus fumigatus [12]): inactive
Activity (Trichosporon beigelii [13]): inactive
Activity (Pichia kudriavzevii [14]): inactive
Activity (Clavispora lusitaniae [15]): inactive
Activity (Candida parapsilosis [16]): inactive
Activity (Aspergillus fumigatus [17]): inactive
Activity (Candida tropicalis [18]): inactive
Activity (Pichia kudriavzevii [19]): inactive
Activity [20]: inactive
Activity (Candida albicans [21]): inactive
Activity (Candida albicans [22]): inactive
Activity (Lichtheimia corymbifera [23]): inactive
Activity (Pichia kudriavzevii [24]): inactive
